The source of these data is PMC5800424 (Molecular carcinogenesis, 2016).

The test system of one assay is BxPC-3. The assay can be described thus: MTT proliferation assay, BxPC-3 cells. Conditions: Homo sapiens, BXPC-3, 24 h; for IC20: read-out: Approx. IC20; for IC50: read-out: Approx. IC50. The assay is classed as cell-based. In short, it runs like this: (§1)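 Cells were seeded at 4 × 10^3/well in 96-well plates and dosed 24 h later with graded concentrations of test compound for 24 h, with DMSO solvent control. Proliferation was read by modified MTT assay and approximate IC20/IC50 reported; triplicates, three independent experiments. Culture media, all at 37°C/5% CO2, were: BxPC-3 and Capan-2 RPMI/10% FBS; MIA PaCa-2 high-glucose DMEM/10% FBS/5% horse serum; PANC-1 DMEM/10% FBS; HPNE HPNE base medium/5% FBS/EGF.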

The test system of assay [1] is Capan-2. The assay can be described thus: MTT proliferation assay, Capan-2 cells. It counts as cell-based. Conditions: Homo sapiens, Capan-2, 24 h; for IC20: read-out: Approx. IC20; for IC50: read-out: Approx. IC50. In short, it runs like this: as §1
Another assay concerns PANC-1. The assay is described as follows: MTT proliferation assay, PANC-1 cells. It counts as cell-based. To be noted: Homo sapiens, PANC-1, 24 h; for IC20: read-out: Approx. IC20; for IC50: read-out: Approx. IC50. In short, it runs like this:
as §1

The subject of a further assay is HPNE. The assay can be described thus: MTT proliferation assay, HPNE cells. The assay is classed as cell-based. Conditions: Homo sapiens, 24 h; for IC20: read-out: Approx. IC20; for IC50: read-out: Approx. IC50. In short, it runs like this:
as §1

The test system of a further assay is MIA PaCa-2. The assay can be described thus: MTT proliferation assay, MIA PaCa-2 cells. To be noted: Homo sapiens, MIA PaCa-2, 24 h; for IC20: read-out: Approx. IC20; for IC50: read-out: Approx. IC50. The assay is classed as cell-based. In short, it runs like this: as §1
Assay [2] relates to GEM-resistant Capan-2 (GRC) cells. The assay can be described thus: Proliferation assay, GEM-resistant Capan-2. Conditions: 24h. The assay is classed as cell-based, human. In short, it runs like this:
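The resistant Capan-2 line was derived by stepwise nucleoside drug exposure: 5 μM for 4 days, 5 μM for 1 week, 7.5 μM for 1 week, each followed by drug-free recovery, then 10 μM for 4 months. It was kept in RPMI/10% FBS plus drug. Resistant and parental cells were treated with graded doses for 24 h, and proliferation was read by MTT; triplicates, three independent experiments.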

The test system of another assay is p50. The assay can be described thus: Immunoblot analysis of p50. Conditions: MIA PaCa-2; 24h; GEM 0.5 μM alone or with Nx 20 μg/mL. It counts as cell-based, human. In short, it runs like this: (§2)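 MIA PaCa-2 cells were exposed for 24 h to medium alone, test extract (20 μg/mL), nucleoside drug (0.5 μM), or both. They were lysed in 2x SDS buffer with protease and phosphatase inhibitors, run on 10% SDS-PAGE and transferred to nitrocellulose. Blocking was 1 h at RT in 5% milk or 5% BSA/TBST, primary antibody 2 h at RT, then HRP secondary 1 h. Detection was ECL; blots are representative of three independent experiments.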

The next assay has as its system p105. The assay is described as follows: Immunoblot analysis of p105. The assay is classed as cell-based, human. To be noted: MIA PaCa-2; 24h; GEM 0.5 μM alone or with Nx 20 μg/mL. A digest of the protocol: as §2
Assay [3] deals with GEM-resistant BxPC-3 (GRB) cells. The assay is described as follows: Proliferation assay, GEM-resistant BxPC-3. It counts as cell-based, human. Conditions: 24h.
The test system of a further assay is phospho-p65 (pp65). The assay can be described thus: Immunoblot analysis of pp65. The assay is classed as cell-based, human. Conditions: MIA PaCa-2; 24h; GEM 0.5 μM alone or with Nx 20 μg/mL.
In assay [4] the test system is Capan-2. The assay can be described thus: Annexin V apoptosis assay, Capan-2. The assay is classed as cell-based, human. Conditions: 24h, Nx 50 μg/mL, GEM 0.5 μM, alone or in combination.

As for `CCCCC[N+]12CCc3cc4c(cc3C1Cc1ccc(OC)c(OC)c1C2)OCO4.[Cl-]` (centres unmarked) [Ber 2-4, 9,10-dimethoxy-7-pentyl-5,6,7,8,13,13a-hexahydro-[1,3]dioxolo[4,5-g]isoquinolino[3,2-a]isoquinolin-7-ium chloride], the IC20 was about 5 µg/mL in the assay with BxPC-3; about 5 µg/mL with Capan-2 [1]; about 1 µg/mL in the assay with PANC-1; about 25 µg/mL in the assay with HPNE; about 10 µg/mL in the assay on MIA PaCa-2. Further, the IC50 in the assay on BxPC-3 was about 25 µg/mL; with Capan-2 [1], about 75 µg/mL; in the assay on PANC-1 it was about 5 µg/mL; in the assay with HPNE, about 75 µg/mL; with MIA PaCa-2, about 30 µg/mL.
For `COc1ccc2c(c1OC)C[N+]1(Cc3ccc(Br)cc3)CCc3cc4c(cc3C1C2)OCO4.[Br-]` (centres unmarked) [Ber 2-8, 7-(4-bromobenzyl)-9,10-dimethoxy-5,6,7,8,13,13a-hexahydro-[1,3]dioxolo[4,5-g]isoquinolino[3,2-a]isoquinolin-7-ium bromide], the IC20 in the assay on PANC-1 is about 5 µg/mL; with HPNE, about 25 µg/mL; in the assay with MIA PaCa-2, about 5 µg/mL. For the same compound, the half-maximal inhibitory concentration (IC50) in the assay on PANC-1 is about 50 µg/mL; with HPNE it was about 50 µg/mL; in the assay on MIA PaCa-2, about 20 µg/mL.
As to `COc1ccc2cc3[n+](cc2c1OC)CCc1cc2c(cc1-3)OCO2` [Berberine], the IC20 in the assay with BxPC-3 was about 5 µg/mL; in the assay on Capan-2 [1], about 5 µg/mL; in the assay on PANC-1 it was about 2.5 µg/mL; with HPNE it was about 5 µg/mL; with MIA PaCa-2, about 5 µg/mL. Moreover, the IC50 in the assay with BxPC-3 is about 25 µg/mL; in the assay on Capan-2 [1], about 75 µg/mL; with PANC-1, about 50 µg/mL; in the assay on HPNE it was about 75 µg/mL; in the assay with MIA PaCa-2 it was about 25 µg/mL.
As for `Nc1ccn([C@@H]2O[C@H](CO)[C@@H](O)C2(F)F)c(=O)n1` [GEM, gemcitabine], the “proliferation of GRC cells compared to WT parental Capan-2” value in assay [2] was “significantly higher level of tolerance”. For the same compound, the “levels of p50” value with p50 was “induced”. In addition, the “levels of p105” value in the assay on p105 is recorded as “induced”. In assay [3], the “proliferation of GRB cells compared to WT parental BxPC-3” value is recorded as “significantly higher level of tolerance”. Also, the “levels of pp65” value in the assay on phospho-p65 (pp65) was “induced”. Besides, in the assay with Capan-2 [4], the “apoptosis induction (Annexin V)” value is “did not observe Annexin positive cells”.
